Reference: ChEMBL document CHEMBL1148725, “2,2,2-Trichloro-N-({2-[2-(dimethylamino)ethyl]-1,3-dioxo-2,3-dihydro-1H-benzo[de]isoquinolin- 5-yl}carbamoyl)acetamide (UNBS3157), a novel nonhematotoxic naphthalimide derivative with potent antitumor activity” (J Med Chem, 2007)
Calls of active or inactive are those of the source. The rule behind the calls is not given here.

Tests used:
Mus musculus [1] = assay: Hematotoxicity in B6D2F1 mouse assessed as platelet count at 80 mg/kg, po; format: organism-based; design: dose 80 mg/kg, route oral; details: in vivo
Mus musculus [2] = assay: Hematotoxicity in B6D2F1 mouse assessed as platelet count at 120 mg/kg, po; format: organism-based; design: dose 120 mg/kg, route oral; details: in vivo
[3] = Antiproliferative activity against Hs683 cells after 72 hrs by MTT assay; format: functional, cell-based, Homo sapiens, Hs 683; details: Homo sapiens, Hs 683, 72 h
Summary of the method: (§1)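 Cells cultured with each compound for three days; growth then read by the MTT colorimetric assay and reported as IC50 (µM).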

[4] = Antiproliferative activity against U373MG cells after 72 hrs by MTT assay; format: functional, cell-based, Homo sapiens, U-373MG ATCC; details: Homo sapiens, U373 MG, 72 h; summary of the method: as §1
HCT-15 = assay: Antiproliferative activity against HCT15 cells after 72 hrs by MTT assay; format: functional, cell-based, Homo sapiens; details: Homo sapiens, HCT-15, 72 h; summary of the method: as §1
MCF7 [5] = assay: Antiproliferative activity against MCF7 cells after 72 hrs by MTT assay; format: functional, cell-based, Homo sapiens; details: Homo sapiens, MCF7, 72 h; summary of the method: as §1
[6] = Toxicity in ip dosed B6D2F1 mouse; format: organism-based; details: in vivo
Summary of the method: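 Acute MTD was set by a single i.p. dose to groups of three healthy female B6D2F1 mice, at 2.5, 5, 10, 20, 40, 80 and 160 mg/kg. The MTD is the dose just below the lowest dose that killed at least one mouse.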

L1210 [7] = assay: Antitumor activity in L1210 cells xenografted B6D2F1 mouse at 10 mg/kg, ip relative to control; format: functional; details: route intraperitoneal
Summary of the method: (§2)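 Mice grafted with L1210 leukaemia cells on day 0, then dosed i.p. four times weekly on days 1-4 and 8-11. Five mice per group. Outcome is %T/C, the median survival of treated over control. Kruskal-Wallis test followed by Dunn comparisons against control.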

L1210 [8] = assay: Antitumor activity in L1210 cells xenografted B6D2F1 mouse at 40 mg/kg, ip relative to control; format: functional; details: route intraperitoneal; summary of the method: as §2
L1210 [9] = assay: Antitumor activity in L1210 cells xenografted B6D2F1 mouse at 80 mg/kg, ip relative to control; format: functional; details: route intraperitoneal; summary of the method: as §2
L1210 [10] = assay: Antitumor activity in L1210 cells xenografted B6D2F1 mouse at 160 mg/kg, ip relative to control; format: functional; details: route intraperitoneal; summary of the method: as §2
Mus musculus [11] = assay: Hematotoxicity in B6D2F1 mouse assessed as platelet count at 10 mg/kg, iv; format: organism-based; design: dose 10 mg/kg, route intravenous; details: in vivo
Mus musculus [12] = assay: Hematotoxicity in B6D2F1 mouse assessed as platelet count at 20 mg/kg, iv; format: organism-based; design: dose 20 mg/kg, route intravenous; details: in vivo
Mus musculus [13] = assay: Hematotoxicity in B6D2F1 mouse assessed as WBC count at 10 mg/kg, iv; format: organism-based; design: dose 10 mg/kg, route intravenous; details: in vivo
Mus musculus [14] = assay: Hematotoxicity in B6D2F1 mouse assessed as RBC count at 10 mg/kg, iv; format: organism-based; design: dose 10 mg/kg; details: in vivo
Mus musculus [15] = assay: Hematotoxicity in B6D2F1 mouse assessed as RBC count at 20 mg/kg, iv; format: organism-based; design: dose 20 mg/kg, route intravenous; details: in vivo
Mus musculus [16] = assay: Hematotoxicity in B6D2F1 mouse assessed as WBC count at 20 mg/kg, iv; format: organism-based; design: dose 20 mg/kg, route intravenous; details: in vivo
Mus musculus [17] = assay: Hematotoxicity in B6D2F1 mouse assessed as RBC count at 80 mg/kg, po; format: organism-based; design: dose 80 mg/kg, route oral; details: in vivo
Mus musculus [18] = assay: Hematotoxicity in B6D2F1 mouse assessed as RBC count at 120 mg/kg, po; format: organism-based; design: dose 120 mg/kg, route oral; details: in vivo
Mus musculus [19] = assay: Hematotoxicity in B6D2F1 mouse assessed as RBC count at 160 mg/kg, po; format: organism-based; design: dose 160 mg/kg, route oral; details: in vivo
Mus musculus [20] = assay: Hematotoxicity in B6D2F1 mouse assessed as WBC count at 80 mg/kg, po; format: organism-based; design: dose 80 mg/kg, route oral; details: in vivo
Mus musculus [21] = assay: Hematotoxicity in B6D2F1 mouse assessed as WBC count at 120 mg/kg, po; format: organism-based; design: dose 120 mg/kg, route oral; details: in vivo
Mus musculus [22] = assay: Hematotoxicity in B6D2F1 mouse assessed as WBC count at 160 mg/kg, po; format: organism-based; design: dose 160 mg/kg, route oral; details: in vivo
PC-3 [23] = assay: Induction of apoptosis in human PC3 cells at 10 uM after 72 hrs; format: functional
Summary of the method: (§3)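 Prostate cancer cells exposed for 72 h to 0, 1 or 10 µM. Apoptosis quantified by flow cytometry after Annexin V-FITC staining.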

DU-145 [24] = assay: Induction of apoptosis in human DU145 cells at 10 uM after 72 hrs; format: functional; summary of the method: as §3
PC-3 [25] = assay: Induction of apoptosis in human PC3 cells assessed as p53 activation; format: functional, cell-based
Summary of the method: (§4)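 PC-3 and DU-145 cells treated over 72 h at 1 and 10 µM, compared with untreated cells. p53, PARP cleavage and procaspase-3/-9 activation assessed by immunoblotting.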

DU-145 [26] = assay: Induction of apoptosis in human DU145 cells assessed as p53 activation; format: functional, cell-based; summary of the method: as §4
MCF7 [27] = assay: Induction of apoptosis in human MCF7 cells assessed as p53 activation; format: functional, cell-based
Summary of the method: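 MCF-7 cells treated and p53 activation assessed by immunoblotting, with tubulin as loading control. Adriamycin (2.5 µM, 24 h) served as positive control.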

PC-3 [28] = assay: Induction of apoptosis in human PC3 cells assessed as procaspase-8 activation; format: functional, cell-based
PC-3 [29] = assay: Induction of apoptosis in human PC3 cells assessed as procaspase-9 activation; format: functional, cell-based; summary of the method: as §4
PC-3 [30] = assay: Induction of apoptosis in human PC3 cells assessed as PARP cleavage activation; format: functional, cell-based; summary of the method: as §4
DU-145 [31] = assay: Induction of apoptosis in human DU145 cells assessed as procaspase-8 activation; format: functional, cell-based
DU-145 [32] = assay: Induction of apoptosis in human DU145 cells assessed as procaspase-9 activation; format: functional, cell-based; summary of the method: as §4
DU-145 [33] = assay: Induction of apoptosis in human DU145 cells assessed as PARP cleavage activation; format: functional, cell-based; summary of the method: as §4
PC-3 [34] = assay: Cell cycle arrest in PC3 cells assessed as accumulation at G2 phase at 10 uM after 72 hrs; format: functional, cell-based; details: Homo sapiens
Summary of the method: (§5)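 PC-3 or DU-145 cells treated for 72 h with 0, 1 or 10 µM. Cell-cycle distribution (G0/G1, S, G2/M) determined by propidium iodide staining.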

DU-145 [35] = assay: Cell cycle arrest in DU145 cells assessed as accumulation at G2 phase at 10 uM after 72 hrs; format: functional, cell-based; details: Homo sapiens; summary of the method: as §5
DU-145 [36] = assay: Induction of senescence in human DU145 cells; format: functional, cell-based
Summary of the method: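 SA-β-galactosidase staining of PC-3 and DU-145 prostate cancer cells after 72 h at 10 µM; adriamycin 20 nM as positive control; expressed as percentage of positively stained cells.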

Mus musculus [37] = assay: Hematotoxicity in ip dosed B6D2F1 mouse assessed as decrease in WBC count; format: organism-based; details: in vivo
Summary of the method: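 Healthy female B6D2F1 mice, 10 per group, were dosed i.p. three times a week for five consecutive weeks (15 doses). Each compound was given at two dose levels chosen relative to its MTD, in DMSO/saline 5:95 v/v. Mice were sacrificed 3 days after the last dose, and platelet, RBC and WBC counts were taken by Coulter counter. Data are mean ± SEM.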

[38] = Antitumor activity against mouse MXT-HI cells xenografted in B6D2F1 mouse at 160 mg/kg, ip relative to control; format: functional; details: route intraperitoneal
Summary of the method: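 MXT-HI mammary adenocarcinoma grafted s.c. onto female B6D2F1 mice. Dosing i.p., five injections weekly for three weeks from day 14 post-graft. Nine mice per group. Tumour surface area measured, and survival expressed as %T/C, the ratio of treated to control median survival time.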

Homo sapiens = organism: Homo sapiens; assay: Inhibition of human topoisomerase 2 at 50 uM by plasmid linearization assay
MDA-MB-231 = assay: Antitumor activity against human MDA-MB-231 cells xenografted in immunocompromised mouse at 10 mg/kg, iv

## CN(C)CCN1C(=O)c2cccc3cc(NC(=O)NC(=O)C(Cl)(Cl)Cl)cc(c23)C1=O
Mus musculus [1]
  Activity: 872 10^3 /uL
Mus musculus [2]
  Activity: 977 10^3 /uL
[3]
  IC50: 800 nM
[4]
  IC50: 900 nM
HCT-15
  IC50: 900 nM
MCF7 [5]
  IC50: 1800 nM
[6]
  MTD: > 160 mg/kg
L1210 [7]
  Activity: 197%
L1210 [8]
  Activity: 272%
L1210 [9]
  Activity: >300%
L1210 [10]
  Activity: 300%
Mus musculus [11]
  Activity: 402 10^3 /uL
Mus musculus [12]
  Activity: 397 10^3 /uL
Mus musculus [13]
  Activity: 3.92 10^3 /uL
Mus musculus [14]
  Activity: 9.41 10^6 /uL
Mus musculus [15]
  Activity: 9.09 10^6 /uL
Mus musculus [16]
  Activity: 2.92 10^3 /uL
Mus musculus [17]
  Activity: 9.95 10^6 /uL
Mus musculus [18]
  Activity: 10.13 10^6 /uL
Mus musculus [19]
  Activity: 10.13 10^6 /uL
Mus musculus [20]
  Activity: 3.21 10^3 /uL
Mus musculus [21]
  Activity: 2.85 10^3 /uL
Mus musculus [22]
  Activity: 2.82 10^3 /uL
PC-3 [23]
  Activity: 10%
DU-145 [24]
  Activity: 15%
PC-3 [25]
  Activity: inactive
DU-145 [26]
  Activity: inactive
MCF7 [27]
  Activity: inactive
PC-3 [28]
  Activity: inactive
PC-3 [29]
  Activity: inactive
PC-3 [30]
  Activity: inactive
DU-145 [31]
  Activity: inactive
DU-145 [32]
  Activity: inactive
DU-145 [33]
  Activity: inactive
PC-3 [34]
  Activity: Active
DU-145 [35]
  Activity: inactive
DU-145 [36]
  Activity: Active
Mus musculus [37]
  Activity: Non-toxic
[38]
  Activity: 183%
Homo sapiens
  Activity: inactive
MDA-MB-231
  Activity: Active
